Experimental findings from ChEMBL document CHEMBL2434844, “Synthesis, antimicrobial, antioxidant activities of novel 6-aryl-5-cyano thiouracil derivatives” (Eur J Med Chem, 2013) are described below.

By IC50 is commonly meant the concentration that gives 50% inhibition. One may read the MIC as the lowest concentration found to suppress growth.

Format in all cases: functional
The subject of test [1] is Radical scavenging activity. Description: Antioxidant activity assessed as DPPH free radical scavenging activity after 20 mins by UV-visible spectrophotometric analysis. Summed up:
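Kept in the dark at room temperature for 20 min, then absorbance read at 517 nm against DPPH blank, DMSO baseline. % scavenging = [(Ac−At)/Ac]×100; IC50 (µg/mL) from concentration plot; mean ± SEM, n=3, 8 replica each.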
On the technique in general: Loss of DPPH colour is used to gauge radical scavenging.

For test [2], the system named is Aspergillus flavus. Put plainly: Antifungal activity against Aspergillus flavus ATCC 11495 after 24 hrs by microdilution technique. In general terms: In broth dilution the organism is exposed to a series of concentrations in liquid medium.
The test system of test [3] is Aspergillus flavus. Description: Antifungal activity against Aspergillus flavus ATCC 11495 at 10 mg/disc after 48 hrs by disc-diffusion method. In short, it runs like this:
(§1)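 Disc diffusion per Bauer method under NCCLS conditions on nutrient agar/Mueller-Hinton agar. Compound dissolved in sterile DMSO at 10 mg/mL, filtered 0.2 µm, stored frozen at -15 °C; 10 mg/disc in DMSO applied. DMSO control. Inhibition zone diameter measured in mm after 48 h incubation at 28 °C.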
Background: Agar diffusion results depend on both activity and mobility in agar.

Test [4] concerns Candida albicans. Put plainly: Antifungal activity against Candida albicans ATCC 26555 after 24 hrs by microdilution technique. In short, it runs like this: (§2)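 MIC by agar microdilution on Mueller-Hinton agar per NCCLS 1997. Bacteria subcultured overnight at 37 °C on MHA, Candida on SDA at 35 °C for 24-48 h, each passaged at least twice. Incubated 37 °C in humid chamber, read after 24 h.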

Test [5] relates to Candida albicans. Put plainly: Antifungal activity against Candida albicans ATCC 26555 at 10 mg/disc after 48 hrs by disc-diffusion method. In short, it runs like this: as §1
Test [6] has as its system Escherichia coli. Description: Antibacterial activity against Escherichia coli ATCC 11775 after 24 hrs by microdilution technique. In short, it runs like this:
as §2

For test [7], the system named is Escherichia coli. Put plainly: Antibacterial activity against Escherichia coli ATCC 11775 at 10 mg/disc after 48 hrs by disc-diffusion method. In short, it runs like this:
as §1

Test [8] has as its system Bacillus cereus. Put plainly: Antibacterial activity against Bacillus cereus ATCC 14579 after 24 hrs by microdilution technique. In short, it runs like this: as §2
Test [9] concerns Bacillus cereus. Description: Antibacterial activity against Bacillus cereus ATCC 14579 at 10 mg/disc after 48 hrs by disc-diffusion method. In short, it runs like this:
as §1

In test [10] the test system is Staphylococcus aureus. Put plainly: Antibacterial activity against Staphylococcus aureus ATCC 12600 after 24 hrs by microdilution technique. Summed up: as §2
The subject of test [11] is Staphylococcus aureus. Put plainly: Antibacterial activity against Staphylococcus aureus ATCC 12600 at 10 mg/disc after 48 hrs by disc-diffusion method. In short, it runs like this:
as §1

Test [12] deals with Escherichia coli. Put plainly: Antibacterial activity against Escherichia coli ATCC 11775 at 10 mg/ml after 48 hrs by disc-diffusion method. Conditions: DSM 30083 = JCM 1649, 48 h, read-out: DIZ. In short, it runs like this:
(§3)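 Disc-diffusion reference: penicillin at 10 mg/mL on nutrient agar/Mueller-Hinton agar per Bauer method; inhibition zone diameter (mm) read after 48 h at 28 °C.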

In test [13] the test system is Bacillus cereus. Put plainly: Antibacterial activity against Bacillus cereus ATCC 14579 at 10 mg/ml after 48 hrs by disc-diffusion method. To be noted: ATCC 14579, 48 h, read-out: DIZ. In short, it runs like this: as §3
The subject of test [14] is Staphylococcus aureus. Put plainly: Antibacterial activity against Staphylococcus aureus ATCC 12600 at 10 mg/ml after 48 hrs by disc-diffusion method. Conditions: ATCC 12600, 48 h, read-out: DIZ. In short, it runs like this: as §3
In test [15] the test system is Aspergillus flavus. Put plainly: Antifungal activity against Aspergillus flavus ATCC 11495 at 50 ug/ml after 48 hrs by disc-diffusion method. To be noted: ATCC 11495, 48 h, read-out: DIZ. Summed up:
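Disc diffusion per Bauer et al., following NCCLS conditions, on nutrient agar or Mueller-Hinton agar. Compounds were dissolved in sterile DMSO at 10 mg/mL stock, filtered at 0.2 µm and stored frozen at -15 °C. Test discs carried 10 mg/disc in DMSO, and fluconazole reference was 50 µg/mL. After 48 h incubation at 28 °C, inhibition zone diameter was read in mm.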

Test [16] relates to Candida albicans. Put plainly: Antifungal activity against Candida albicans ATCC 26555 at 50 ug/ml after 48 hrs by disc-diffusion method. Conditions: ATCC 26555, 48 h, read-out: DIZ.

Converted amounts (≈) assume the structure as drawn. The source made the active and inactive calls. No cut-off for these calls is given here.

As for `N#Cc1c(-c2ccc(F)cc2)[nH]c(=S)n2c(=O)[nH]nc12`, in [1], the Activity entry is “Dose-dependent effect”. Moreover, in test [1], the IC50 came to 19.62 µg/mL (≈ 68.3 µM). In addition, the MIC result in the test on Aspergillus flavus [2], in the test on Candida albicans [4], with Escherichia coli [6] (DSM 30083 = JCM 1649) and in the test on Bacillus cereus [8] was “inactive” throughout. Moreover, the “diameter of the inhibition zone (DIZ)” value with Aspergillus flavus [3], in the test on Candida albicans [5], with Escherichia coli [7] (DSM 30083 = JCM 1649) and in the test with Bacillus cereus [9] was “inactive” throughout. In the test with Staphylococcus aureus [10] (ATCC 12600, 24 h), this compound came in with an MIC of 32 µg/mL (≈ 111 µM). Further, in the test on Staphylococcus aureus [11], the “diameter of the inhibition zone (DIZ)” value was 12 mm.
For `N#Cc1c(N/N=C/c2ccccc2)nc(=S)[nH]c1-c1ccc(F)cc1`, the Activity entry in test [1] was “Dose-dependent effect”. Moreover, the IC50 in [1] turned out to be 13.8 µg/mL (≈ 39.5 µM). The MIC in the test on Aspergillus flavus [2] (ATCC 11495, 24 h) was 16 µg/mL (≈ 45.8 µM); against Candida albicans [4] (ATCC 26555, 24 h), 16 µg/mL (≈ 45.8 µM); with Escherichia coli [6] (DSM 30083 = JCM 1649, 24 h), 16 µg/mL (≈ 45.8 µM); against Bacillus cereus [8] (ATCC 14579, 24 h) it was 16 µg/mL (≈ 45.8 µM); against Staphylococcus aureus [10] (ATCC 12600, 24 h) it was 16 µg/mL (≈ 45.8 µM). The “diameter of the inhibition zone (DIZ)” value in the test with Aspergillus flavus [3] was determined as 19 mm; in the test with Candida albicans [5] it was 19 mm; with Escherichia coli [7], 19 mm; in the test on Bacillus cereus [9] it was 22 mm; in the test on Staphylococcus aureus [11], 24 mm.
As for `COc1cc(-c2[nH]c(=S)n3c(=O)c(=O)[nH]nc3c2C#N)cc(OC)c1OC`, the Activity result in test [1] is “Dose-dependent effect”. The half-maximal inhibitory concentration (IC50) in test [1] turned out to be 8.55 µg/mL (≈ 22.1 µM). In addition, the minimal inhibitory concentration (MIC) with Aspergillus flavus [2] (ATCC 11495, 24 h) worked out at 16 µg/mL (≈ 41.3 µM); against Staphylococcus aureus [10] (ATCC 12600, 24 h), 32 µg/mL (≈ 82.6 µM). Also, the figures for the “diameter of the inhibition zone (DIZ)” value with Aspergillus flavus [3] and with Staphylococcus aureus [11] were 17 mm and 14 mm, respectively. The MIC entry in the test with Candida albicans [4], with Escherichia coli [6] (DSM 30083 = JCM 1649) and with Bacillus cereus [8] was “inactive” each time. For the same compound, the “diameter of the inhibition zone (DIZ)” value in the test on Candida albicans [5], with Escherichia coli [7] (DSM 30083 = JCM 1649) and in the test with Bacillus cereus [9] was “inactive” throughout.
On to `COc1cc(-c2[nH]c(=S)nc(NN)c2C#N)cc(OC)c1OC`, for which, in test [1], the Activity entry was “Dose-dependent effect”. In addition, the 50% inhibitory concentration (IC50) in test [1] turned out to be 6.21 µg/mL (≈ 18.6 µM). In addition, the MIC entry with Aspergillus flavus [2] and with Candida albicans [4] was “inactive” each time. The “diameter of the inhibition zone (DIZ)” value in the test on Aspergillus flavus [3] and with Candida albicans [5] was “inactive” in each case. Further, the MIC against Escherichia coli [6] (DSM 30083 = JCM 1649, 24 h) was 32 µg/mL (≈ 96 µM); against Bacillus cereus [8] (ATCC 14579, 24 h) it was 64 µg/mL (≈ 192 µM); in the test on Staphylococcus aureus [10] (ATCC 12600, 24 h), 64 µg/mL (≈ 192 µM). The “diameter of the inhibition zone (DIZ)” value in the test on Escherichia coli [7] is given as 12 mm; in the test on Bacillus cereus [9] it was 10 mm; in the test with Staphylococcus aureus [11], 11 mm.
In the case of `CC1(C)S[C@@H]2[C@H](NC(=O)Cc3ccccc3)C(=O)N2[C@H]1C(=O)O` [PENICILLIN G], the figures for the zone of inhibition at 10000 µg/mL with Escherichia coli [12], in the test on Bacillus cereus [13] and in the test on Staphylococcus aureus [14] were 12 mm, 13 mm and 16 mm, respectively. Besides, the MIC with Bacillus cereus [8] (ATCC 14579, 24 h) is 32 µg/mL (≈ 95.7 µM); in the test on Staphylococcus aureus [10] (ATCC 12600, 24 h), 16 µg/mL (≈ 47.8 µM).
Turning to `OC(Cn1cncn1)(Cn1cncn1)c1ccc(F)cc1F` [FLUCONAZOLE], the figures for the zone of inhibition at 50 µg/mL in the test with Aspergillus flavus [15] and in the test with Candida albicans [16] were 21 mm and 20 mm, respectively. Further, the MIC was found to be 16 µg/mL (≈ 52.2 µM) against Aspergillus flavus [2] (ATCC 11495, 24 h) and 16 µg/mL (≈ 52.2 µM) in the test with Candida albicans [4] (ATCC 26555, 24 h).
With `N#Cc1c(-c2ccc(F)cc2)[nH]c(=S)n2c(=O)c(=O)[nH]nc12`, in test [1], the Activity entry is “Dose-dependent effect”. The IC50 in test [1] was found to be 14.72 µg/mL (≈ 46.7 µM). Also, the MIC in the test on Aspergillus flavus [2] (ATCC 11495, 24 h) amounted to 16 µg/mL (≈ 50.7 µM); with Staphylococcus aureus [10] (ATCC 12600, 24 h), 32 µg/mL (≈ 101 µM). The “diameter of the inhibition zone (DIZ)” value worked out at 18 mm with Aspergillus flavus [3] and 14 mm in the test with Staphylococcus aureus [11]. The MIC entry in the test with Candida albicans [4], with Escherichia coli [6] (DSM 30083 = JCM 1649) and in the test on Bacillus cereus [8] was “inactive” throughout. Moreover, the “diameter of the inhibition zone (DIZ)” value with Candida albicans [5], with Escherichia coli [7] (DSM 30083 = JCM 1649) and in the test with Bacillus cereus [9] was “inactive” throughout.
For `COc1ccc(/C=N/Nc2nc(=S)[nH]c(-c3ccc(F)cc3)c2C#N)cc1`, the Activity result in test [1] is “Dose-dependent effect”. Further, in test [1], the IC50 was 12.68 µg/mL (≈ 33.4 µM). The MIC in the test with Aspergillus flavus [2] (ATCC 11495, 24 h) was 16 µg/mL (≈ 42.2 µM); with Candida albicans [4] (ATCC 26555, 24 h), 16 µg/mL (≈ 42.2 µM); against Escherichia coli [6] (DSM 30083 = JCM 1649, 24 h), 16 µg/mL (≈ 42.2 µM); with Bacillus cereus [8] (ATCC 14579, 24 h), 16 µg/mL (≈ 42.2 µM); in the test on Staphylococcus aureus [10] (ATCC 12600, 24 h), 16 µg/mL (≈ 42.2 µM). The “diameter of the inhibition zone (DIZ)” value in the test on Aspergillus flavus [3] was found to be 18 mm; in the test with Candida albicans [5] it was 18 mm; in the test with Escherichia coli [7], 19 mm; in the test with Bacillus cereus [9], 21 mm; with Staphylococcus aureus [11] it was 23 mm.
With `Cc1nnc2c(C#N)c(-c3ccc(F)cc3)[nH]c(=S)n12`, in test [1], the Activity result is “Dose-dependent effect”. In test [1], the IC50 is 72.03 µg/mL (≈ 252 µM). In addition, the MIC entry in the test on Aspergillus flavus [2], with Candida albicans [4], in the test on Escherichia coli [6] (DSM 30083 = JCM 1649), in the test with Bacillus cereus [8] and in the test with Staphylococcus aureus [10] was “inactive” throughout. The “diameter of the inhibition zone (DIZ)” value with Aspergillus flavus [3], in the test with Candida albicans [5], in the test on Escherichia coli [7] (DSM 30083 = JCM 1649), with Bacillus cereus [9] and with Staphylococcus aureus [11] was “inactive” each time.
With `COc1cc(-c2[nH]c(=S)n3c(=O)[nH]nc3c2C#N)cc(OC)c1OC`, the Activity entry in test [1] was “Dose-dependent effect”. Further, the IC50 in [1] worked out at 9.34 µg/mL (≈ 26 µM). Also, the MIC entry with Aspergillus flavus [2], with Candida albicans [4], in the test on Escherichia coli [6] (DSM 30083 = JCM 1649) and in the test with Bacillus cereus [8] was “inactive” each time. Besides, the “diameter of the inhibition zone (DIZ)” value in the test on Aspergillus flavus [3], in the test on Candida albicans [5], with Escherichia coli [7] (DSM 30083 = JCM 1649) and in the test on Bacillus cereus [9] was “inactive” throughout. For the same compound, the minimum inhibitory concentration (MIC) against Staphylococcus aureus [10] (ATCC 12600, 24 h) was determined as 64 µg/mL (≈ 178 µM). In addition, the “diameter of the inhibition zone (DIZ)” value with Staphylococcus aureus [11] was 10 mm.
